# An excerpt weighted towards active compounds, which were near 3.1% of everything screened.
# Apaf1 inhib: inhibitors of human Apaf-1 apoptosome. inhibition, % at 20 µM. O14727. AID 489030. 0.71% of 330,000 active. reconstituted apoptosome caspase-3 activity, DEVD-Rh110 fluorescence; active = inhibition of at least 40% at 20 µM
#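 Material: reconstituted apoptosome with Apaf-1, cytochrome c, caspase-9, procaspase-3, dATP; medium: pH 7.5 Hepes buffer with CHAPS, BSA, DTT; also added: cytochrome c and DEVD-Rh110 substrate; timing: 30 min plus 50 min, RT; signal: Rh110 fluorescence intensity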
# UBC13 inh: human UBC13 polyubiquitination inhibition. UBC13 polyubiquitin chain formation, TR-FRET. inhibition, % at 20 µM. 0.47% of 330,000 active; in the data active = inhibition above about 45%, passing the limit was not always enough
# SENP6 inh: inhibitors of human SENP6 protease. Recombinant SENP6 catalytic domain, aminoluciferin luminescence. inhibition, % at 10 µM. 1.8% of 330,000 active;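 active = inhibition above about 50% at the single tested dose, limit read from the data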
# Target sequence (Q9GZR1 628-1112 limits assumed): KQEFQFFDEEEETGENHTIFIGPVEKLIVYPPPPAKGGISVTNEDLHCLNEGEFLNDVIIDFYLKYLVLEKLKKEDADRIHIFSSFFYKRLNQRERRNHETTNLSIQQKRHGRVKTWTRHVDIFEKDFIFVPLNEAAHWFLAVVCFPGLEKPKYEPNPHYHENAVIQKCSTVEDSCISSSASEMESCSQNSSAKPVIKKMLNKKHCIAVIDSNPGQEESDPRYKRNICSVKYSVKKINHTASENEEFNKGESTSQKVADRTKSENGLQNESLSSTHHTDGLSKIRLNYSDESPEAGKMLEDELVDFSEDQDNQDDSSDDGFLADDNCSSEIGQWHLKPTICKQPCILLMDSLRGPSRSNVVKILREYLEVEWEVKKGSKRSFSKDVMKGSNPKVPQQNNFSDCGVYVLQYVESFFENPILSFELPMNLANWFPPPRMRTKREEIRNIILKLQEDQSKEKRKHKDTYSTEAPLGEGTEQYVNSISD
# SENP8 block-1: SENP8 (human) protease inhibition; Q96LD8; recombinant SENP8, Nedd8 substrate fluorescence; inhibition, % at 20 µM; 0.64% of 360,000 active; AID 602440; in the data active = inhibition mostly above about 40%, no sharp cut-off; inactive = mostly below about 27%
# SENP8 block-2: blocks the human protease SENP8; purified SENP8, Z-RLRGG-aminoluciferin cleavage, luminescence; AID 2540; Q96LD8; inhibition, % at 10 µM; 1.2% of 330,000 active; in the data active = inhibition above about 50%
# SENP7 inh: inhibitors of human SENP7 protease | Q9BQF6 | 1.5% of 330,000 active | recombinant SENP7, Z-RLRGG-aminoluciferin luminescence, 40 min | inhibition, % at 5 µM;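 active = inhibition above about 50% at the single test dose, limit read from the data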
# SENP8 confirm: human SENP8 inhibition, confirmed; shares compounds with SENP7 inh; Recombinant SENP8, Z-RLRGG-aminoluciferin luminescence, 60 min; 40% of 6,200 active; inhibition, % at 12.5 µM;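 active = mean inhibition across replicates above about 50%, limit read from the data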
# SENP6 confirm: confirmation of human SENP6 protease inhibitors; 58% of 6,200 active; recombinant SENP6, Z-RLRGG-aminoluciferin luminescence; AID 488915; shares compounds with SENP7 inh; inhibition, % at 12.5 µM
# SENP7 confirm: confirmation of human SENP7 protease inhibitors | recombinant SENP7, Z-RLRGG-aminoluciferin luminescence, 40 min | inhibition, % at 12.5 µM | 69% of 6,200 active | shares compounds with SENP7 inh
# Casp3 select: selectivity test for SENP inhibitors: human caspase-3 inhibition. shares compounds with SENP7 inh. purified caspase-3, Z-DEVD-aminoluciferin luminescence, 60 min. inhibition, % at 12.5 µM. 60% of 6,200 active. AID 488918;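 active = mean inhibition above about 50%, limit read from the data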
# Target sequence (P42574 28-227 limits assumed): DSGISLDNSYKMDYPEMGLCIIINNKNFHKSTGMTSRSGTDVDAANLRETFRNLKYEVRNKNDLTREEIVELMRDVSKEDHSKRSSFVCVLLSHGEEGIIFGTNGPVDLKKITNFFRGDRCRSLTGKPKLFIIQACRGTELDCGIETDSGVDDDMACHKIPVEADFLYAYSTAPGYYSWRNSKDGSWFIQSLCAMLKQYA
# SENP luc ctr: interferes with luciferase luminescence in SENP counter-screen; Pre-incubated SENP8/Z-RLRGG-aminoluciferin, luciferase luminescence interference; shares compounds with SENP7 inh; 39% of 6,200 active; inhibition, % at 12.5 µM;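 active = mean inhibition above about 50% when retested at one dose, limit read from the data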
# A number is an active result; - = inactive; . = no result given; ! = not confirmed by another sample.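 The calls were made as follows, unless noted: active = mean inhibition above about 50% in the one-dose retest (limit read from the data); inactive = the rest.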
SMILES,Apaf1 inhib,UBC13 inh,SENP6 inh,SENP8 block-1,SENP8 block-2,SENP7 inh,SENP8 confirm,SENP6 confirm,SENP7 confirm,Casp3 select,SENP luc ctr
CCC(=O)Nc1cc(C)c(NC(=O)c2ccco2)cn1,-,-,-,-,-,-,.,.,.,.,.
COc1ccccc1/C=C/C(=O)Nc1ccc2c(c1)OCCO2,-,-,67.4,-,51.6,60.0,68.2,66.1,86.1,-,63.0
COc1cc(C(=O)N(C)C2CCCCC2)cc(OC)c1OC,.,.,.,-,.,.,.,.,.,.,.
CCCCOCCCNC(=O)C[C@@H]1C[C@@]2(C(=O)OC)CC(C)(C)CC=C2N(Cc2ccc3c(c2)OCO3)C1=O,.,.,.,-,.,.,.,.,.,.,.
COc1ccc2cc(-c3ccccc3)c(=O)oc2c1,-,-,92,-,75,88,-,90,99,86,-
O=C(Nc1nc2c(F)cc(F)cc2s1)c1ccco1,-,-,87.9,-,74.0,78.0,60.2,88.2,96.4,90.0,-
Cn1c(=O)[nH]c2nc[nH]c2c1=O,-,-,-,-,-,-,.,.,.,.,.
Cc1ccc(C(=O)c2coc3ccc(O)cc23)cc1,-,-,86,-,88,92,-,94,100,84,84
Cc1[nH][nH]c(=O)c1N=Nc1ccc(Br)c(Cl)c1,-,-,94,-,86,71,-,-,-,-,-
COc1cccc(C(=O)Nc2ccc3c(c2)OC[C@H](C)N(C(=O)C2CCCC2)C[C@@H](C)[C@@H](OC)CN(C)C3=O)c1,.,.,.,-,.,.,.,.,.,.,.
COc1ccc(N/C=C\C(=O)c2ccc3c(c2)OCO3)cc1,-,-,76,-,51,78,-,-,65,54,-
CN(CCCC(=O)O)c1ccc(N=Nc2ccc([N+](=O)[O-])cc2)cc1,-,-,90.3,-,80.8,53.5,84.5,83.8,-,75.6,-
Cc1nn2cc(-c3ccccc3)nc2[nH]c1=O,-,-,72,-,-,-,66,61,89,89,-
Clc1ccsc1-c1csc(-c2cccnc2)n1,-,-,68.9,-,-,-,-,-,82.0,-,-
C#CCOCCOCCOCCNc1nc(N2CCN(C(=O)Cn3cc(CCCCN)nn3)CC2)nc(N2CCN(C(=O)[C@H]([C@@H](C)CC)n3cc(CCCN=C(N)N)nn3)CC2)n1,-,-,-,-,-,-,.,.,.,.,.
CC1=C(C#N)C(C)(C)C(C#N)=C(C)N1,.,.,.,-,.,.,.,.,.,.,.
c1ccc(COc2ncnc3c2ncn3CCCNCC(c2ccccc2)c2ccccc2)cc1,.,.,.,-,.,.,.,.,.,.,.
O=C(Nc1cccc(-c2ccc(N3CCOCC3)nn2)c1)c1ccccc1,-,-,-,-,-,-,.,.,.,.,.
COCCNC(=O)C1C(=O)Nc2ccccc2C(=O)N1Cc1ccccc1 (stereo not drawn),.,.,.,-,.,.,.,.,.,.,.
Cc1nn(-c2ccccc2)c(Cl)c1/C=N/Nc1nc2ccccc2n1C,-,-,-,-,54.5,64.7,-,-,92.9,67.8,-
Cc1ccc2nc(NC(=O)c3ccco3)sc2c1,-,-,92,-,93,96,-,94,101,92,58
CC1/C(=N/O)CC(c2ccccc2)NC1c1ccccc1 (stereo not drawn),-,-,-,-,-,88.8,-,-,-,-,-
CN1CCN(C(=O)CCN2C(=O)/C(=C\c3ccc(F)cc3)SC2=S)CC1,-,-,-,-,-,-,.,.,.,.,.
COc1ccc(C2Nc3ccccc3C(=O)N2Cc2ccco2)cc1CN1C(=O)c2ccccc2C1=O (stereo not drawn),-,-,-,-,-,66.0!,-,-,-,-,-
CCc1cc(C(=O)NNC(=S)Nc2cccc(C)c2)cs1,-,-,74.5,-,-,56.1,-,-,-,-,-
SMILES,Apaf1 inhib,UBC13 inh,SENP6 inh,SENP8 block-1,SENP8 block-2,SENP7 inh,SENP8 confirm,SENP6 confirm,SENP7 confirm,Casp3 select,SENP luc ctr
O=C(O)c1ccc(N/N=C/c2cccc(F)c2)cc1,-,-,100,-,97,84,100,100,104,98,99
c1ccc(-n2nnc(-c3nccs3)n2)cc1,-,-,82,-,77,77,71,82,97,92,71
COc1ccc(NC(=O)c2ccc(-c3ccccc3Cl)o2)cc1,-,-,75,-,69,52,-,64,86,-,-
Cc1ccc(-c2nnc(SCc3ccccc3F)o2)cc1,-,-,67,-,-,58,61,70,87,-,-
CCC(=O)N[C@H]1CC[C@@H](CCn2cc(C3CC3)nn2)O[C@@H]1CO,.,.,.,-,.,.,.,.,.,.,.
CCC(=NCc1ccccc1)C1=C(O)C(C(=O)OC)C(C)(C)CC1=O (stereo not drawn),-,-,-,-,-,-,.,.,.,.,.
O=C(/C(C=Nc1ccc(F)cc1)=C(/O)c1ccco1)C(F)(F)F,-,-,77.1,-,-,79.1,-,-,-,-,-
COC(=O)C1CCN(C(=O)COc2ccc(N(C)S(=O)(=O)c3ccc(C)cc3)cc2)CC1,-,-,-,-,-,-,.,.,.,.,.
CC1CCN(CCCNC(=O)c2coc3nc4ccccc4nc23)CC1,-,-,86,-,64,-,76,70,86,88,74
COc1ccc(-c2sc3cc(OC)ccc3c2-c2ccc(OCCN3CCCCC3)cc2)cc1,.,.,.,-,.,.,.,.,.,.,.
CC(=O)/C(N=Nc1ccc(SC(F)F)cc1)=C(\C)O,-,-,66,-,-,-,-,64,60,62,-
C[C@]12c3[nH]c4ccc(Cl)cc4c3CCN1C(=O)[C@@H](CC(=O)NCCCn1ccnc1)C[C@@H]2C(=O)N1CCCCC1,-,.,.,-,.,-,.,.,.,.,.
Cc1ccc(NC(=O)C2c3ccccc3-c3ccccc32)cc1,.,.,.,-,.,.,.,.,.,.,.
O=C1C(C=Nc2ccccc2O)=C(O)c2ccccc21,-,-,96,45,95,-,88,95,100,95,96
COC(=O)C[C@H]1C[C@H]2c3cc(NC(=O)Nc4ccc(C(F)(F)F)cc4)ccc3O[C@H]2[C@@H](CO)O1,.,.,.,-,.,.,.,.,.,.,.
c1ccc(Cn2ccc(-c3cnc(-c4ccccc4)s3)n2)cc1,-,-,81,-,64,80,-,78,92,63,64
CN(CCC#N)c1ccc(/C=C(\C#N)c2ccccn2)cc1,-,-,76,-,80,-,91,92,99,89,92
Cc1ccc(C(=O)OCC(=O)NC(C)c2ccccc2)s1 (stereo not drawn),-,-,-,-,-,-,.,.,.,.,.
O=C(OCc1ccccc1)N1CCC2CC1c1cc(N3CCN(S(=O)(=O)c4cccc5ccccc45)CC3)ccc12 (stereo not drawn),.,.,.,-,.,.,.,.,.,.,.

# Compound activity (PubChem)
